Data reported in ChEMBL document CHEMBL4834495, “A Green-Absorbing, Red-Fluorescent Phenalenone-Based Photosensitizer as a Theranostic Agent for Photodynamic Therapy” (ACS Med Chem Lett, 2021).
The source made the active and inactive calls. The calls are words filed in the database; no cut-off is given here.

How the values were obtained:
[1] = Absorption property of the compound in PBS containing 1% DMSO assessed as maximum absorption wavelength at pH 7.4 by UV-visible spectrophotometric method; assay type: physicochemical; settings: buffer
[2] = Induction of singlet oxygen generation in PBS assessed as singlet oxygen quantum yield at pH 7.4 irradiated with 415 nm LED light by ABDA sensor based UV-Vis spectrometer analysis; assay type: functional
[3] = Induction of singlet oxygen generation in PBS assessed as singlet oxygen quantum yield at pH 7.4 irradiated with 490 nm LED light by ABDA sensor based UV-Vis spectrometer analysis; assay type: functional
[4] = Absorption property of the compound in DMSO assessed as maximum absorption wavelength at pH 7.4 by UV-visible spectrophotometric method; assay type: physicochemical
[5] = Photostability of the compound in PBS assessed as absorbance at 546 nm at 2 uM measured upon irradiation with 530 nm LED light in presence of BSA by absorbance based analysis; assay type: physicochemical; settings: buffer
[6] = Solubility of the compound in PBS containing 1% DMSO assessed as aggregate formation by measuring reduction in fluorescence intensity at 2 uM at pH 7.4 by fluorescence analysis; assay type: physicochemical; settings: buffer, pH 7.4, 2 µM
[7] = test system: PANC-1; assay: Antitumor activity against human PANC-1 cell 3D spheroids assessed as spheroid diameter at 0.063 to 1.5 uM incubated for 3 hrs under dark conditions by ReadyProbes Blue/Green reagent based cell viability imaging analysis; assay type: functional; settings: dose 0.063-1.5 µM
How it was run: (§1)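 PANC-1 spheroids incubated 3 h with compound (0–1.5 μM), then either kept dark or irradiated 15 min with a green-filtered lamp (emission max 525 nm, 16.61 J/cm2). Diameter and morphology were assessed from bright-field images. Viability was imaged at 10× with the ReadyProbes Blue/Green kit: Hoechst 33342 stains all nuclei blue, and a green nuclear dye stains dead cells.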

[8] = test system: PANC-1; assay: Antitumor activity against human PANC-1 cell 3D spheroids assessed as total spheroid breakage at 0.063 to 1.5 uM incubated for 3 hrs under dark conditions by ReadyProbes Blue/Green reagent based cell viability imaging analysis; assay type: functional; settings: dose 0.063-1.5 µM; how it was run: as §1
[9] = Solubility of the compound in DMEM medium assessed as aggregate formation by measuring reduction in fluorescence intensity at 9 uM by fluorescence analysis; assay type: physicochemical
[10] = Induction of singlet oxygen generation in DMSO assessed as singlet oxygen quantum yield at pH 7.4 irradiated with 530 nm LED light by ABDA sensor based UV-Vis spectrometer analysis; assay type: functional
[11] = test system: PANC-1; assay: Antitumor activity against human PANC-1 cell 3D spheroids assessed as total spheroid breakage at 1.5 uM incubated for 3 hrs followed by irradiation with 525 nm green lamp light for 15 mins and measured after 27 hrs by ReadyProbes Blue/Green reagent based cell viability imaging analysis; assay type: functional; settings: time 1815.0 min; how it was run: as §1
[12] = test system: PANC-1; assay: Induction of ROS production in human PANC-1 cells assessed as increase in green fluorescence intensity at 2 uM incubated for 3 hrs followed by irradiation with 530 nm LED light for 10 mins by DCFH2-DA staining based fluorescence microscopy; assay type: functional, cell-based; settings: time 190.0 min
How it was run: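 PANC-1 cells in reduced-serum Opti-MEM received compound from a DMSO stock (2 μM final) for 3 h, plus the ROS sensor DCFH2-DA. Cells were irradiated at 530 nm for 10 min (11.14 J/cm2). Green DCF fluorescence was imaged by fluorescence microscopy and compared with non-irradiated cells and with single-agent irradiated controls.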

[13] = Fluorescence property of the compound in DMSO assessed as quantum yield; assay type: physicochemical
[14] = test system: PANC-1; assay: Antitumor activity against human PANC-1 cell 3D spheroids assessed as reduction in spheroid diameter at 0.063 to 1.5 uM incubated for 3 hrs followed by irradiation with 525 nm green lamp light for 15 mins and measured after 27 hrs by ReadyProbes Blue/Green reagent based cell viability imaging analysis; assay type: functional; settings: dose 0.063-1.5 µM, time 1815.0 min; how it was run: as §1
[15] = test system: PANC-1; assay: Dark toxicity against human PANC-1 cells assessed as reduction in cell viability incubated for 24 hrs by MTT assay; assay type: functional, cell-based; settings: PANC-1, 24 h
How it was run: (§2)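 PANC-1 cells were treated with compound (0–2 μM), then either kept dark or irradiated 15 min under a green-filtered lamp (emission max 525 nm, 16.61 J/cm2). Cells were then cultured 24 h in the dark, and viability was read by standard MTT assay. Data are mean ± SD, n = 9; IC50 was taken from the dose–response.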

[16] = Emission property of the compound in DMSO assessed as maximum emission wavelength; assay type: physicochemical
[17] = test system: PANC-1; assay: Phototoxicity against human PANC-1 cells assessed as reduction in cell viability incubated for 3 hrs followed by 525 nm green-light irradiation for 15 mins and measured after overnight incubation by MTT assay; assay type: functional, cell-based; how it was run: as §2
[18] = test system: PANC-1; assay: Antitumor activity against human PANC-1 cell 3D spheroids assessed as spheroid cell death at 0.063 to 1.5 uM incubated for 3 hrs under dark conditions by Hoechst33342 staining based analysis; assay type: functional; settings: dose 0.063-1.5 µM; how it was run: as §1
[19] = Absorption property of the compound in PBS assessed as molar extinction coefficient in presence of BSA by absorbance based analysis; assay type: physicochemical; settings: buffer
[20] = Solubility of the compound in PBS containing 1% DMSO assessed as aggregate formation by measuring reduction in singlet oxygen formation irradiated with 530 nm LED light by ABDA sensor based UV-Vis spectrometer analysis; assay type: physicochemical; settings: buffer
[21] = test system: PANC-1; assay: Antitumor activity against human PANC-1 cell 3D spheroids assessed as changes in spheroid morphology and density incubated for 3 hrs followed by irradiation with 525 nm green lamp light for 15 mins and measured after 27 hrs by ReadyProbes Blue/Green reagent based cell viability imaging analysis; assay type: functional; settings: dose 0.063-1.5 µM, time 1815.0 min; how it was run: as §1
[22] = test system: PANC-1; assay: Induction of apoptosis in human PANC-1 cells at 0.5 uM incubated for 3 hrs followed by incubation under dark conditions for 30 mins by Annexin V-FITC/PI staining based flow cytometric analysis; assay type: functional, cell-based; settings: time 210.0 min
[23] = Solubility of the compound in Opti-MEM medium assessed as aggregate formation by measuring reduction in fluorescence intensity at 9 uM by fluorescence analysis; assay type: physicochemical
[24] = test system: PANC-1; assay: Antitumor activity against human PANC-1 cell 3D spheroids assessed as spheroid cell death at 0.38 to 1.5 uM incubated for 3 hrs followed by irradiation with 525 nm green lamp light for 15 mins and measured after 27 hrs by Hoechst33342 nuclear staining based analysis; assay type: functional; settings: dose 0.38-1.5 µM, time 1815.0 min; how it was run: as §1
[25] = test system: PANC-1; assay: Induction of apoptosis in human PANC-1 cells at 0.5 uM incubated for 3 hrs followed by irradiation with 525 nm green lamp light for 15 mins and measured after 24 hrs by Annexin V-FITC/PI staining based fluorescence microscopy; settings: time 1635.0 min
[26] = Absorption property of the compound in PBS assessed as molar extinction coefficient by absorbance based analysis; assay type: physicochemical; settings: buffer

Nc1cc2c3c(cccc3c1)C(=O)C=C2
Activity [1]: 457 nm | Activity [2]: 0.18

COc1ccc2cccc3c2c1C(=O)C(Br)=C3
Activity [1]: 427 nm | Activity [2]: 0.89

O=C1C=Cc2cccc3ccc(O)c1c23
Activity [1]: 439 nm | Activity [2]: 0.96

COc1ccc2cccc3c2c1C(=O)C=C3
Activity [1]: 418 nm | Activity [2]: 0.68

Nc1cc2c3c(c(O)ccc3c1)C(=O)C=C2
Activity [3]: < 0.01 | Activity [1]: 485 nm

Nc1c(Br)cc2c3c(cccc13)C(=O)C(Br)=C2
Activity [4]: 525 nm | Stabilty [5]: Stable | solubility [6]: Insoluble | Activity [7]: inactive | Activity [8]: inactive | solubility [9]: Insoluble | Activity [10]: 0.47 | Activity [11]: Active | Activity [12]: Active | Activity [13]: 0.29 | Activity [14]: Active | Activity [1]: 546 nm | IC50 [15]: > 2000 nM | Activity [16]: 602 nm | Activity [17]: Dose-Dependent Effect | IC50 ([17]; PANC-1, light or radiation study): 166 nM | Activity [18]: inactive | Activity [19]: 12695 M⁻¹ cm⁻¹ | solubility [20]: Insoluble | Activity [21]: Dose-Dependent Effect | Activity [22]: inactive | solubility [23]: Insoluble | Activity [24]: Active | Activity [25]: Active

O=C1C=Cc2cccc3cccc1c23 [PERINAPHTHENONE]
Activity [26]: 10000 M⁻¹ cm⁻¹ | Activity [2]: 1

Nc1cc2c3c(cccc3c1Br)C(=O)C=C2
Activity [1]: 458 nm | Activity [2]: 0.1

Nc1ccc2c3c(cccc13)C(=O)C=C2
Activity [4]: 518 nm | Activity [26]: 12736 M⁻¹ cm⁻¹ | Activity [10]: < 0.01 | Activity [13]: 0.26 | Activity [1]: 548 nm | Activity [16]: 597 nm

O=C1OC2(c3ccccc31)c1cc(Br)c(O)c(Br)c1Oc1c2cc(Br)c(O)c1Br
Activity [3]: 0.57

CCN(CC)c1ccc2c(-c3ccccc3C(=O)O)c3ccc(=[N+](CC)CC)cc-3oc2c1.[Cl-] [RHODAMINE]
Activity [13]: 0.5
